Hits are enriched below; roughly 4.9% of the tested compounds scored in any of these assays.
STAT3 act – STAT3 signaling activation. activation (% of control), % at 5.6 µM. U3A cells, IL-6 STAT3-luciferase reporter, luminescence; 100% = signal with IL-6 EC80 alone. 190,000 compounds, 0.91% hits;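 active means activation above the screen-wide mean of compound activation plus 3 SD, cut at about 130% in these data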
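Test system: STAT3-luciferase reporter U3A cells; Detection: reporter luminescence signal; Times: 1 h compound pre-exposure, 6 h IL-6 stimulation, 37 °C; Benchmarks: IL-6-only high control; Also added: IL-6 stimulus at 33 ng/mL final.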
NF-kB neuron act – raises NF-kB expression in human neuronal cells. 190,000 compounds, 1.6% hits. fold change at 12.5 µM. NF-kB reporter expression; stronger effect = higher value. AID 1239; in the data active means fold change above about 3.3
STAT1 blocker – reduces IFN-gamma driven STAT1 reporter signal. NIH 3T3 STAT1-luciferase reporter, luminescence. inhibition, % at 5.5 µM. 200,000 compounds, 0.35% hits. AID 920;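 active means inhibition above a set limit, the mean inhibition across all tested compounds plus 3 SD, cut at about 34% in these data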
STAT3 inh-1 – inhibitors of IL-6 induced STAT3 signaling; U3A cells, IL-6 STAT3-luciferase reporter, luminescence; host cell line lacks STAT1; inhibition, % at 5.5 µM; 190,000 compounds, 0.89% hits;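 active means inhibition above the mean inhibition across all screened compounds plus 3 SD, cut at about 44% in these data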
STAT1 act – STAT1 signaling activation | 200,000 compounds, 2.6% hits | AID 932 | activation (% of control), % at 5.5 µM | NIH 3T3 STAT1-luciferase reporter, IFN-gamma, luminescence; 100% = IFN-gamma alone, no compound;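 active means activation above the screen-wide mean activation plus 3 SD, cut at about 130% in these data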
APP 5'UTR act – APP 5'UTR luciferase reporter activation | SH-SY5Y APP 5'UTR luciferase reporter, luminescence; zero percent = DMSO vehicle wells | activation, % at 2 µM | 190,000 compounds, 1% hits;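 active means activation above a set limit, based on mean plus 3 SD of controls, cut at about 140% in these data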
STAT3 inh-2 – STAT3 inhibition, confirmation assay; shares compounds with STAT3 inh-1; U3A cells, IL-6 STAT3 luciferase reporter, luminescence; cell line lacks STAT1; inhibition, % at 5.7 µM; 1,200 compounds, 45% hits;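 active means inhibition above the hit cutoff computed for the primary STAT3 screen, cut at about 44% in these data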
NFkB inh STAT3ct – counter-screen for STAT3 inhibitors: NF-kappaB inhibition; inhibition, % at 5.7 µM; AID 1308; 1,200 compounds, 36% hits; shares compounds with STAT3 inh-1; HEK293T NF-kB luciferase reporter, TNF-alpha induced;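 active means inhibition above the mean of solvent-only control wells plus 3 SD, cutoff set per campaign, cut at about 13% in these data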
STAT1 inh 2 – inhibits STAT1, counter-screen to STAT3 inhibitors; 1,200 compounds, 27% hits; inhibition, % at 5.7 µM; NIH 3T3 STAT1-luciferase reporter, IFN-gamma induced, luminescence; shares compounds with STAT3 inh-1;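 active means inhibition above the mean plus 3 SD of solvent-only control wells, limit set per screening run, cut at about 16% in these data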
Numbers stand for hits; . = inactive; / = no result given.

SMILES	STAT3 act	NF-kB neuron act	STAT1 blocker	STAT3 inh-1	STAT1 act	APP 5'UTR act	STAT3 inh-2	NFkB inh STAT3ct	STAT1 inh 2
Oc1cccc(-c2nc3ccccc3s2)c1	.	9	.	74	.	.	.	13	.
COc1ccc(C(=O)CSc2nnc(Cn3cnc4ccccc43)o2)cc1	.	.	.	73	.	.	49	14	.
O=C1c2ccccc2C(=O)C1c1nccc2ccccc12	.	3.6	.	62	.	.	.	49	.
COC(=O)c1cccc(NC(=O)CSc2nc3cccnc3n2C)c1	.	.	.	56.9	.	.	48.3	.	.
COc1cccc(OC)c1C(=O)Nc1ccc2c(c1)OCCO2	.	.	.	.	.	.	/	/	/
COC(=O)c1ccc(NC(=O)Cn2nc(C)cc2C)cc1	.	.	.	.	.	.	/	/	/
COC(=O)CSc1ncnc2c1sc1nc3c(cc12)COC(C)(C)C3	.	/	.	44	.	.	44	18	28
Cc1nc2ccc(NC(=O)c3cccs3)cc2c(=O)n1Cc1ccc(Cl)cc1	.	.	.	50.9	.	.	.	.	.
CCCCOC(=O)c1[nH]c2c(c1C)C(=O)CC(c1cc(OC)c(OC)c(OC)c1)C2 (stereo not drawn)	.	.	.	53	.	.	63	23	24
COc1ccc(-[n+]2c(C)cc(/C=C3\Sc4ccccc4N3C)cc2C)cc1	.	5.4	.	85	.	.	85	56	.
CCOC(=O)/C(=C\c1cccc(O)c1)c1nc2sc(C)c(C)c2c(=O)[nH]1	.	.	.	.	.	.	/	/	/
CCOC(=O)C1C(C)=C(Nc2ccc(OC)cc2)C(=O)N1c1ccc(OC)cc1 (stereo not drawn)	.	.	.	.	.	.	/	/	/
N/C(=N\OC(=O)COc1ccc2ccccc2c1)c1ccccn1	.	.	.	.	.	.	/	/	/
S=c1[nH]nc(C2CC2)n1Cc1ccco1	.	.	.	.	.	.	/	/	/
CC(NC(=S)Nc1ccccc1C(F)(F)F)C1CC2CCC1C2 (stereo not drawn)	.	.	.	.	.	.	/	/	/
Cc1cc(/C=C2\Cc3ccccc3C2=O)c(C)n1-c1ccccc1	.	.	.	71	.	.	.	.	.
O=C(CSc1cnc2ccccc2n1)c1ccc(F)cc1	.	4.11	.	58.1	.	188.9	.	.	.
O=C(CCc1ccc(S(=O)(=O)N2CCOCC2)cc1)Nc1nc(COc2ccccc2)cs1	.	.	.	46	.	.	.	.	.
CC1(C(=O)NCCCN2CCOCC2)Oc2cccnc2NC1=O (stereo not drawn)	.	.	.	.	.	.	/	/	/
COc1ccccc1/C=C/C(=O)N1CCOCC1	.	.	.	.	.	.	/	/	/
O=c1cc(CSc2nnc(-c3cccs3)n2Cc2ccccc2)nc2sc3ccccc3n12	.	.	.	60	.	.	57	.	23
CCOc1ccc(-c2nnc3n2N=C(c2ccc(OC)cc2)CS3)cc1	.	.	.	.	.	.	/	/	/
Cc1cc(/C=N/NC(=O)c2ccncc2)c(C)n1-c1ccccc1	.	.	.	.	.	.	/	/	/
COc1ccc(OC)c(NC(=O)CSc2ncnc3c2cnn3-c2ccccc2Cl)c1	.	3.3	.	79	.	.	81	31	26
O=C(Nc1ccc(Oc2cccnc2)cc1)c1ccc([N+](=O)[O-])cc1	.	.	.	69.2	.	.	65.0	23.5	.
SMILES	STAT3 act	NF-kB neuron act	STAT1 blocker	STAT3 inh-1	STAT1 act	APP 5'UTR act	STAT3 inh-2	NFkB inh STAT3ct	STAT1 inh 2
Cc1ccnc(NC(=O)/C=C/c2ccccc2Cl)c1	.	8.7	.	55	.	186	.	.	.
c1ccc(CCN(Cc2ccccc2)C2CCN(C3CCCC3)CC2)cc1	.	.	.	.	.	.	/	/	/
COC(=O)c1c(C)[nH]c(C(=O)NCc2ccco2)c1C	.	.	.	.	.	.	/	/	/
O=C(CCC1CCCCC1)Nc1ccccc1-c1ccccc1	.	.	.	.	.	.	/	/	/
CCOC(=O)Cc1csc(NC(=O)CC)n1	.	.	.	.	.	.	/	/	/
CC1(C)Cc2ccccc2-c2nnc(SCC(=O)N3CCN(c4ccccc4)CC3)n21	.	.	.	44	.	.	.	.	.
COc1ccc(C(=O)NCC(=O)OCC(=O)c2ccc3c(c2)NC(=O)CO3)cc1	.	.	.	.	.	.	/	/	/
Nc1nonc1C(=O)N/N=C/c1cccc([N+](=O)[O-])c1	.	.	.	.	.	.	/	/	/
Cc1ccnc(NC(=O)Nc2cccc(F)c2)c1	.	8.59	.	46.4	138.1	197.9	.	.	.
O=C(Nc1nc2ccccc2n1CCN1CCCCC1)c1ccc(Cl)cc1	.	.	.	.	.	.	/	/	/
CC(=O)c1ccc(N2CCN(C(=S)Nc3ccc(Oc4ccccc4)cc3)CC2)cc1	.	.	.	78	.	.	61	20	.
COc1ccc(NC(=O)c2c(Nc3ccccc3)sc(C(=O)c3ccc(F)cc3)c2N)cc1	.	.	.	61	.	.	.	35	43
C/C(=N/NC(=O)c1cccs1)c1c(C)[nH]n(-c2nc3ccccc3s2)c1=O	.	.	.	55.7	.	.	.	.	.
O=C1CCCN1c1ccc(S(=O)(=O)N2CCN(c3ccccc3)CC2)cc1	.	.	.	.	.	.	/	/	/
COc1cccc(-c2nc3ccccc3s2)c1O	.	6.4	.	44	.	212	.	.	.
Cn1c(CN2CCCCC2)nc2cc(NC(=O)c3ccc(Cl)cc3)ccc21	.	.	.	69.5	.	.	69.8	22.7	.
CCCC1(C)NC(=O)c2ccccc2O1 (stereo not drawn)	.	.	.	.	.	.	/	/	/
Oc1ccc(O)c(Cc2nc3ccccc3s2)c1	.	.	.	.	.	.	/	/	/
C#CC(C)(CC)NC(=O)c1cc2nc(C3CC3)cc(C(F)(F)F)n2n1 (stereo not drawn)	.	.	.	.	.	.	/	/	/
COc1ccc(NS(=O)(=O)c2cccc(NC(=O)c3ccc(S(=O)(=O)N4CCCCCC4)cc3)c2)cc1	.	.	.	61.4	.	.	69.0	23.2	25.2
O=C1CCC(=O)N1N1C(=O)C2C3c4ccccc4C(c4ccccc43)C2C1=O (stereo not drawn)	.	.	.	.	.	.	/	/	/
O=[N+]([O-])c1ccc(Sc2cccc3cccnc23)cc1	.	.	.	.	.	.	/	/	/

Bioassay records from PubChem BioAssay.
